Results: ChEMBL document CHEMBL4334473, “Structure-Based Molecular Networking for the Target Discovery of Oxahomoaporphine and 8-Oxohomoaporphine Alkaloids from Duguetia surinamensis” (J Nat Prod, 2019)

How the values were obtained:
HepG2 = assay: Cytotoxicity against human HepG2 cells assessed as cell growth inhibition after 72 hrs by alamar blue assay; type: functional, cell-based; details: HepG2, 72 h
Outline: (§1)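 Tumour lines and MRC-5 fibroblasts obtained from ATCC, cultured per ATCC guidelines and confirmed mycoplasma-free by staining. Viability read by Alamar blue after 72 h exposure. IC50 in μM with 95% confidence interval by nonlinear regression, from at least three independent experiments run in duplicate. Doxorubicin served as positive control.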

MCF7 = assay: Cytotoxicity against human MCF7 cells assessed as cell growth inhibition after 72 hrs by alamar blue assay; type: functional, cell-based; details: MCF7, 72 h; outline: as §1
HL-60 = assay: Cytotoxicity against human HL60 cells assessed as cell growth inhibition after 72 hrs by alamar blue assay; type: functional, cell-based; details: HL-60, 72 h; outline: as §1
HCT-116 = assay: Cytotoxicity against human HCT116 cells assessed as cell growth inhibition after 72 hrs by alamar blue assay; type: functional, cell-based; details: HCT-116, 72 h; outline: as §1
MRC5 = assay: Cytotoxicity against human MRC5 cells assessed as cell growth inhibition after 72 hrs by alamar blue assay; type: cell-based; details: MRC5, 72 h; outline: as §1
HCT-8 = assay: Cytotoxicity against human HCT8 cells assessed as inhibition of cell viability after 69 hrs by MTT assay; type: functional, cell-based; details: HCT-8, 69 h
SF-295 = assay: Cytotoxicity against human SF295 cells assessed as inhibition of cell viability after 69 hrs by MTT assay; type: functional, cell-based; details: SF-295, 69 h
MDA-MB-435 = assay: Cytotoxicity against human MDA-MB-435 cells assessed as inhibition of cell viability after 69 hrs by MTT assay; type: functional, cell-based; details: MDA-MB-435, 69 h

SMILES	IC50 (HepG2) [µM]	IC50 (MCF7) [µM]	IC50 (HL-60) [µM]	IC50 (HCT-116) [µM]	IC50 (MRC5) [µM]	IC50 (HCT-8) [µM]	IC50 (SF-295) [µM]	IC50 (MDA-MB-435) [µM]
COc1cc2c(cc1OC)-c1c3c(cc4ccnc(c14)C2=O)OCO3 [DICENTRINONE]	> 10	> 10	> 10	> 10	> 10	–	–	–
COC1=C[C@@]23CCN(C)[C@@H](Cc4cc(O)c(OC)cc42)C3=CC1=O	> 10	> 10	> 10	> 10	> 10	–	–	–
COc1cc2c(cc1OC)[C@H](O)[C@@H]1c3c(cc4c(c3-2)OCO4)CCN1C	5	> 10	4.8	> 10	> 10	1.4	1.4	12.4
COc1cccc2c1C(=O)c1c(O)c3c(c(O)c1C2=O)C[C@@](O)(C(=O)CO)C[C@@H]3O[C@H]1C[C@H](N)[C@H](O)[C@H](C)O1 [DOXORUBICIN]	0.04	–	0.04	0.3	2.4	–	–	–
COc1ccc(OC)c(OC)c1 [1,2,4-TRIMETHOXYBENZENE]	> 10	> 10	> 10	> 10	> 10	–	–	–
COc1ccc2c(c1)c(=O)cc1c3c(cc4c(c32)OCO4)CCN1C	> 10	> 10	> 10	> 10	> 10	–	–	–
COc1cc2c(cc1OC)[C@H](O)[C@@H]1c3c(cc4c(c3-2)OCO4)CC[N+]1(C)[O-] (stereo not given in full)	> 10	> 10	9.6	9.2	> 10	1.9	1.6	7.3
COc1cc2c(cc1OC)-c1c3c(cc4c1[C@H](C2)N(C)CC4)OCO3 [DICENTRINE]	> 10	> 10	3.7	8.8	> 10	–	–	–
COc1cc2c(cc1OC)[C@@H](O)[C@@H]1NCCc3cc4c(c-2c31)OCO4	9.1	10	2	4	> 10	–	–	–
COc1cc2c(=O)cc3c4c(cc5c(c4c2cc1OC)OCO5)CCN3C	> 10	> 10	> 10	> 10	> 10	–	–	–
